The results in this text go back to ChEMBL document CHEMBL4368875, “Towards identifying potent new hits for glioblastoma” (Medchemcomm, 2018).

Data set [1] is described as follows: Antiproliferative activity against human IN1760 cells after 72 hrs by sulforhodamine B assay. The data set is classed as functional, cell-based. The note with it: IN1760, 72 h. The essentials: (§1)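 Short-term cultures derived from about 10mg of adult GBM biopsy tissue, used at passages 10 to 14. Grown in Hams F10 with 10% foetal calf serum at 37 °C without CO₂. Seeded at 3000 cells per well, then grown 48 h to exponential phase. Treated 72 h with serial dilutions from DMSO stocks. SRB read-out at 560nm. EC50 from a variable-slope sigmoidal dose-response fit.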

A short description of data set [2]: Antiproliferative activity against human IN1528 cells after 72 hrs by sulforhodamine B assay. The note with it: IN1528, 72 h. The data set is classed as functional, cell-based. The essentials: as §1
The next data set relates to U-251. The experiment in a line: Antiproliferative activity against human U251MG cells after 72 hrs by sulforhodamine B assay. The data set is classed as functional, cell-based. As to conditions: U-251, 72 h. A digest of the protocol:
(§2)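 Established GBM lines grown under conditions similar to the short-term cultures (Hams F10, 10% foetal calf serum, 37 °C, no CO₂). Seeded at 3000 cells per well and grown 48 h to exponential phase. Exposed 72 h to serial dilutions from DMSO stocks. Fixed in 10% TCA, stained with 0.4% SRB in 1% acetic acid, dye dissolved in 10mM Tris, absorbance 560nm. EC50 by non-linear variable-slope fit.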

The next data set relates to U-87 MG. The experiment in a line: Antiproliferative activity against human U87MG cells after 72 hrs by sulforhodamine B assay. Type of data set: functional, cell-based, U-87MG ATCC. The essentials:
as §2

Data set [3] can be described thus: Antiproliferative activity against human IN1472 cells after 72 hrs by sulforhodamine B assay. As to conditions: IN1472, 72 h. Type of data set: functional, cell-based. The essentials:
as §1

Data set [4] in a line: Solubility of the compound in DMSO at >1250 uM. Type of data set: physicochemical.

For `Oc1ccccc1OCc1ccccc1`, the EC50 in data set [1] came to 371 µM; in data set [2], 193 µM; in the data set with U-251, 304 µM.
As to `c1ccc2[nH]ccc2c1` [INDOLE], the EC50 (in data set [1]; with U-87 MG; in data set [2]; in the data set with U-251; in data set [3]) was > 625 µM throughout.
For the molecule `COc1ccccc1-c1cc2ccccc2[nH]1` [2-(2'-METHOXYPHENYL)-1H-INDOLE], the EC50 in the data set on U-87 MG is > 625 µM.
With `c1ccc(-c2cc3ccccc3[nH]2)cc1` [2-PHENYL-1H-INDOLE], the EC50 (in data set [1]; with U-87 MG; in data set [2]; with U-251; in data set [3]) was > 625 µM in each case.
As to `Cc1ccccc1O` [ORTHOCRESOL], the EC50 in data set [1] is > 4000 µM; in the data set with U-87 MG, 664 µM; in data set [2] it was 744 µM; in the data set with U-251, 1560 µM; in data set [3], 1440 µM.
For `CC(=O)Oc1ccccc1C(=O)O` [ASPIRIN], in that order: > 4000 µM, 723 µM, 787 µM, 1340 µM and 1410 µM.
Taken in the same sequence, the figures for `COc1ccccc1O` [GUAIACOL] were > 4000 µM, 492 µM, 813 µM, 1140 µM and 2020 µM.
Regarding `Oc1ccccc1` [PHENOL], the EC50 was > 4000 µM in data set [1]; 834 µM in the data set with U-87 MG; 747 µM in data set [2]; 1230 µM with U-251; 1730 µM in data set [3].
As for `CC(=O)Oc1ccccc1-c1cc2ccccc2[nH]1`, the EC50 was determined as 80 µM in data set [2] and 31 µM in the data set on U-251.
As for `NC(=O)c1ccccc1O` [SALICYLAMIDE], the EC50 in data set [1] is > 4000 µM; in the data set with U-87 MG, 760 µM; in data set [2], 793 µM; with U-251 it was 1200 µM; in data set [3], 1390 µM.
For the molecule `Cc1ccc(O)c(-c2cc3ccccc3[nH]2)c1`, the EC50 worked out at 32 µM in data set [1], 29 µM in data set [2] and 21 µM in the data set with U-251.
Regarding `Oc1ccccc1-c1nc2ccccc2o1`, the EC50 in data set [1] was > 2500 µM; in the data set with U-87 MG, 52 µM; in the data set on U-251 it was 2260 µM.
As to `Oc1ccccc1-c1cc2ccccc2[nH]1` [2-(2'-HYDROXYPHENYL)-1H-INDOLE], the EC50 in data set [1] was 185 µM; in the data set with U-87 MG it was 126 µM; in data set [2] it was 99 µM; in the data set with U-251, 130 µM; in data set [3], > 625 µM.
Take `Nc1ccccc1-c1cc2ccccc2[nH]1`: the EC50 with U-87 MG was determined as 257 µM; in data set [2], 153 µM; in the data set on U-251, 328 µM; in data set [3] it was 155 µM.
With `CCCCCCC(=O)Oc1ccccc1-c1cc2ccccc2[nH]1`, the EC50 was determined as 29 µM in data set [2] and 38 µM in the data set on U-251.
For `Oc1ccccc1-c1ccc2ccccc2c1`, the EC50 in data set [1] was > 1000 µM; in the data set on U-87 MG it was 48 µM; in data set [2] it was 104 µM; in the data set with U-251, 92 µM.
Turning to `O=C1c2ccccc2C(=O)N1c1ccccc1O`, the EC50 in data set [1] turned out to be 1080 µM; in data set [2], 744 µM; in the data set on U-251, 916 µM.
In the case of `O=C(Oc1ccccc1-c1cc2ccccc2[nH]1)c1ccccc1`, the figures for the EC50 (in data set [2]; with U-251) were 38 µM and 39 µM, respectively.
With `Cc1c(O)ccc(O)c1C`, the EC50 in the data set with U-251 is 17 µM.
Take `Oc1ccccc1-c1nc2ccccc2s1`: the EC50 (in data set [1]; in the data set on U-87 MG; in data set [2]; in the data set with U-251; in data set [3]) was > 1250 µM throughout. Further, in data set [4], the solubility entry was “Insoluble”.
For the molecule `Oc1ccccc1-c1c[nH]c2ccccc12`, the EC50 in data set [1] is 231 µM; in data set [2] it was 120 µM; in the data set with U-251 it was 95 µM.
For `Oc1ccccc1-c1nc2ccccc2[nH]1`, in that order: 36 µM, 25 µM and 23 µM.
Turning to `O=[N+]([O-])c1ccccc1O` [NITROPHENOLATE], the EC50 in data set [1] was > 4000 µM; in the data set with U-87 MG, 888 µM; in data set [2] it was 890 µM; in the data set with U-251, 1250 µM.
In the case of `Oc1ccc(O)cc1` [HYDROQUINONE], in the data set on U-251, a half-maximal response (EC50) required 57 µM.
Take `Oc1ccc(-c2ccccc2)cc1`: the EC50 in data set [1] stood at 81 µM; in data set [2] it was 85 µM; in the data set on U-251, 102 µM.
For `Oc1ccccc1-c1ccccc1` [2-PHENYLPHENOL], in that order: 236 µM, 361 µM and 372 µM.
